# From PubChem
# T cruzi inh – inhibitors of intracellular T. cruzi growth, primary screen, luminescence, NIH3T3 host cells; inhibition, % (concentration not given with the values); 300,000 compounds, 1.4% hits; T. cruzi beta-gal in NIH3T3, 90 h;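 active means mean inhibition across valid replicates above about 55%, limit read from the data; inconclusive means mean below that limit but half or more replicates reach it; inactive means mean below it, under half of replicates reach it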;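 further: signal also drops with host cell toxicity which is not excluded here; 0% = plate median of DMSO wells and 100% = zero luminescence signal; higher percent means less beta-gal luminescence so fewer parasites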
#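 System: NIH/3T3 fibroblasts plus reporter T. cruzi. Medium: DMEM plus 2% FBS. Probe or stimulus: 5000 reporter trypomastigotes per well. Compound: single 50 nL compound addition per well in DMSO. Incubation: co-culture of at least 90 h after 3 h attachment. Detection: GalScreen β-gal luminescence, detergent lysis, 60 min. Evaluation: parasite load inhibition, %.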
# aSyn UTR inh – MLPCN primary screen, SNCA 5' untranslated region; alpha-synuclein 5'UTR reporter, inhibitor activity; inhibition, % (tested at 7.5 µM); 300,000 compounds, 0.82% hits; in the data active means inhibition above about 60%; inconclusive means no clear call, values can overlap the other calls;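 further: H4 neuroglioblastoma cells stably carrying SNCA 5'UTR luciferase fusion; 0% = DMSO wells and 100% = positive control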
# SKKanGAS inh – S. pyogenes SKKanGAS growth inhibitors in kanamycin, primary screen, streptokinase expression inhibitor project, SKKanGAS strain, BacTiter-Glo luminescence. 300,000 compounds, 1.3% hits. 6 h. inhibition, % at 7.5 µM;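 active means mean replicate score, as percent of positive control median, at least 50; inconclusive means mean below 50 but one replicate at or above 50; inactive means mean and every replicate below 50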;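 further: strain carries kanamycin resistance gene driven by streptokinase promoter and grows in 40 µg/ml kanamycin; loss of luminescence reflects streptokinase promoter inhibition or plain growth inhibition; 0% = median of DMSO wells and 100% = positive control at its reference dose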
# Mdm2 MdmX PPI – inhibitors of human Mdm2-MdmX association, primary screen, cell-based, luminescence, split luciferase, SaOS-2, uHTS; Protein Mdm4 (Homo sapiens) + E3 ubiquitin-protein ligase Mdm2 (Homo sapiens), …; inhibition, % at 8 µM; SaOS-2 split-luciferase Mdm2/MdmX complementation; 330,000 compounds, 3% hits;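 active means inhibition of at least 50% at 8 µM in the primary screen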
# Target sequence (O15151 whole entry, looked up): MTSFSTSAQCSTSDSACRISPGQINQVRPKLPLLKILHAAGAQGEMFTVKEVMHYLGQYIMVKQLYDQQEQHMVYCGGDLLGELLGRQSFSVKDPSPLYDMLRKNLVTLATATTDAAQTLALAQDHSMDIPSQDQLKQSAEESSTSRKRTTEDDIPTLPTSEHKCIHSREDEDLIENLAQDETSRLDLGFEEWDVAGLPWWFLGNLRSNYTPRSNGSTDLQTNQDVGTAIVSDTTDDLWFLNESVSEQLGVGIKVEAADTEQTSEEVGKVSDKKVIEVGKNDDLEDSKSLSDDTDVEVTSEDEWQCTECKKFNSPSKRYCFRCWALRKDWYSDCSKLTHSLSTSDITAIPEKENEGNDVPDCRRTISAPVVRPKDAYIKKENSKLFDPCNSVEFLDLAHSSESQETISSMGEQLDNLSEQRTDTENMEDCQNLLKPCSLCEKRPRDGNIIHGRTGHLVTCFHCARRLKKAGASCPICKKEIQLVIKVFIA
# Target sequence (Q00987 whole entry, looked up): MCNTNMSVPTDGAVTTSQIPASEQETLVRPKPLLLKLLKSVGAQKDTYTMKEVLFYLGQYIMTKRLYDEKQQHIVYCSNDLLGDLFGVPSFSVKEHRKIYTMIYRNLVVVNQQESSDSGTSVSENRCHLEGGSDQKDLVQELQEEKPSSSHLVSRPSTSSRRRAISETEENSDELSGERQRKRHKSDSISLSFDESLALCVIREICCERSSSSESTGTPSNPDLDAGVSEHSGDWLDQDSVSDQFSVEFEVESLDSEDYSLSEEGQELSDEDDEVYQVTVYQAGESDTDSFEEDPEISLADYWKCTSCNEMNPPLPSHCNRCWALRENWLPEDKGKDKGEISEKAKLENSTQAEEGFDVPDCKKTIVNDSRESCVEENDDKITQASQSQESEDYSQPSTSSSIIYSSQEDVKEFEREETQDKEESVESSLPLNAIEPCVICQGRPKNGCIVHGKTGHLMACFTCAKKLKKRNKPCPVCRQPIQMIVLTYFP
# CSC inhib – cancer stem cell viability inhibitors, primary screen, luminescence. cancer stem cell-like cells viability. inhibition, % at 7.5 µM. 300,000 compounds, 1.1% hits; in the data active means inhibition above about 75%; inconclusive means no clear call, values can overlap the other calls; tested in HMLE shEcad cells
# Starred values were filed as active, the others as inactive; ? = inconclusive; . = not tested or not shown. Only some compounds are listed: those with a hit (about 5.4% of all), similar ones and a draw of the others.
SMILES,T cruzi inh,aSyn UTR inh,SKKanGAS inh,Mdm2 MdmX PPI,CSC inhib
COc1cccc(-c2sc3ccc(OC)cc3c2C#CC2(O)CCCCC2)c1,.,.,.,21,105*
COc1cc2nc(NC(=O)c3ccccc3)[nH]c(=O)c2cc1OC,5,-13,2,-22,0
CC(=O)Nc1ccc(NC(=S)NC(=O)c2cc3ccccc3o2)cc1,-12,-71,-6,-2,-12
O=C(CCCc1ccccc1)NCc1ccc(F)cc1,-2,4,-5,-14,7
Cc1c(Cl)c(C(F)F)nn1CC(=O)NC1C(=O)N2C(C(=O)O)=C(CSc3nnnn3C)CSC12 (configuration not stated),-9,-24,119*,.,.
CN1C(=O)/C(=C/c2ccccc2Cl)Sc2ccc(C(=O)N3CCCC3)cc21,-4,-43,99*,27,-11
O=C(c1cc([N+](=O)[O-])ccc1N1CCCCC1)N1CCc2ccccc21,6,81*,-14,45,56
COc1cc(/C=C(/C#N)c2ccccc2F)ccc1OCc1ccccc1,33,-27,-10,1,116*
CCc1ccc(NC(=O)COC(=O)/C(=C/c2ccccc2OC)c2ccccc2)cc1,-18,6,-6,-3,2
Cc1ccc(CS(=O)Cc2ccc(C(=O)N3CCN(c4ccccc4)CC3)o2)cc1 (configuration not stated),56*,25,31,-6,-6
COc1ccc(C(=O)NNC(=S)NC(=O)c2cc(-c3ccccc3)nc3ccccc23)cc1,-12,-16,107*,8,-6
O=C(CSc1ccc([N+](=O)[O-])cc1)NNC(=O)c1ccccc1F,-8,8,-5,-10,20
Cc1ccc(NC(C)C(=O)N/N=C/c2ccc([N+](=O)[O-])s2)cc1 (configuration not stated),82*,-36,-1,-27,0
CCOc1cc2c(cc1OCC)CN(C(=O)c1cccc(S(=O)(=O)N3CCCC3)c1)CC2,.,.,.,6,-8
CC1CCN(S(=O)(=O)c2ccc(NC(=O)Cn3nnc(-c4ccccc4F)n3)cc2)CC1,69*,5,8,11,11
COc1cc(Cc2cnc(N)nc2N)cc(OC)c1OC,-3,-5,51*,-5,-8
COC(=O)c1sc2nc(N3CCCCC3)c3c(c2c1N)CCCC3,16,26,13,7,85*
Cc1cc(C)nc(-n2nc(C)cc2NC(=O)c2cccc(S(=O)(=O)N(C)C)c2)n1,-4,-2,8,14,-15
Fc1ccc(-n2ncc3c(SCc4cccnc4)ncnc32)cc1,?,-138,0,-125,31
COc1ccc(CNC(=O)COC(=O)CN2C(=O)NC3(CCCC3)C2=O)cc1,.,.,.,-1,.
COc1cc2c(cc1OC)C(c1cccs1)N(C(=O)c1cccc(S(=O)(=O)N(C)C)c1)CC2 (configuration not stated),7,-6,-5,-10,-3
Cc1ccc(C(C(=O)NCC2CCCO2)N(C(=O)c2snc(C(N)=O)c2N)c2ccc(C)c(C)c2)o1 (configuration not stated),9,-30,-1,11,-9
Cc1ccccc1-c1nc(CN2CCCC(C(=O)NCCCN3CCOCC3)C2)c(C)o1 (configuration not stated),66*,-2,-7,23,-3
Cc1cc([N+](=O)[O-])ccc1NC(=O)Nc1ccc(F)cc1F,55*,-2,10,46,23
O=C(Nc1ccc(C(=O)O)cc1)/C(=C\C=C\c1ccccc1)NC(=O)c1ccccc1Br,2,15,12,26,23
SMILES,T cruzi inh,aSyn UTR inh,SKKanGAS inh,Mdm2 MdmX PPI,CSC inhib
CCn1c(SCC(=O)Nc2nc3ccc(OC)cc3s2)nc2c1c(=O)n(C)c(=O)n2C,-4,16,9,22,7
Cc1cnc(NC(=O)c2cc3c(C)nn(-c4ccccc4)c3s2)s1,8,-66,107*,37,6
CCCCCC(=O)Nc1cccc(C2=NOC3(C2)C[C@@H](C(N)=O)N(C(=O)c2ccc(Cl)cc2)C3)c1 (some centres not stated),60*,7,1,-1,-10
O=S(=O)(c1ccc(-c2csc(-c3cccnc3)n2)cc1)N1CCCCC1,66*,2,5,-27,13
CC(O)[C@H]1CN=C(N)N1CCc1cc(C(F)(F)F)cc(C(F)(F)F)c1 (some centres not stated),-2,-9,1,21,-9
CCCCCOc1ccc(NC(=O)C(=O)NCCCn2ccnc2)cc1,29,63*,3,0,55
C=C(C)C1Cc2c(C)nn(-c3cccc4ccccc34)c2C1 (configuration not stated),20,28,?,10,96*
COc1ccc(CNC(=O)c2cc3cccc(O)c3oc2=N)cc1,-14,-8,6,18,0
